Test results from ChEMBL document CHEMBL1152835, “Synthesis and QSAR modeling of 2-acetyl-2-ethoxycarbonyl-1-[4(4'-arylazo)-phenyl]-N,N-dimethylaminophenyl aziridines as potential antibacterial agents” (2009).
Values after ≈ are worked out from the molar mass of the structure shown.

How the values were obtained:
Assay type in all cases: functional
[1] = test system: Brevundimonas diminuta; test: Antibacterial activities against Pseudomonas diminuta MTCC 3361 after 16 to 24 hrs by twofold serial dilution method
How it was run: (§1)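 Agar twofold serial dilution; compounds from DMF stock. Inoculum about 10⁷ CFU/ml taken from log-phase broth culture. Plates in triplicate, incubated at 37 °C for 16–24 h. Azinomycin run under the same conditions as control drug. MIC = lowest concentration giving no visible growth.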

[2] = test system: Bacillus subtilis; test: Antibacterial activities against Bacillus subtilis ATCC 6633 after 16 to 24 hrs by twofold serial dilution method; details: for MIC: Bacillus subtilis, ATCC 6633; how it was run: as §1
[3] = test system: Escherichia coli; test: Antibacterial activities against Escherichia coli ATCC 13067 after 16 to 24 hrs by twofold serial dilution method; how it was run: as §1
[4] = test system: Staphylococcus aureus; test: Antibacterial activities against Staphylococcus aureus ATCC 2943 after 16 to 24 hrs by twofold serial dilution method; how it was run: as §1

SMILES | -logMIC [1] | -logMIC [2] | MIC [2] [ng/mL] | -logMIC [3] | -logMIC [4]
CCOC(=O)C1(C(C)=O)C(c2ccc(N(C)C)cc2)N1c1ccc(/N=N/c2ccc(C)cc2)cc1 (stereo not drawn) | 4.591 | – | – | – | –
CCOC(=O)C1(C(C)=O)C(c2ccc(N(C)C)cc2)N1c1ccc(/N=N/c2ccc(O)cc2)cc1 (stereo not drawn) | 4.183 | 4.212 | 0.0614 (≈ 0.13 nM) | 4.094 | 4.13
CCOC(=O)C1(C(C)=O)C(c2ccc(N(C)C)cc2)N1c1ccc(/N=N/c2cccc([N+](=O)[O-])c2)cc1 (stereo not drawn) | 4.586 | 4.658 | 0.022 (≈ 0.0438 nM) | 4.399 | 4.469
CCOC(=O)C1(C(C)=O)C(c2ccc(N(C)C)cc2)N1c1ccc(/N=N/c2cccc(Cl)c2)cc1 (stereo not drawn) | 4.412 | 4.46 | 0.0347 (≈ 0.0706 nM) | 4.276 | 4.329
CCOC(=O)C1(C(C)=O)C(c2ccc(N(C)C)cc2)N1c1ccc(/N=N/c2ccc(Cl)cc2)cc1 (stereo not drawn) | 4.348 | 4.39 | 0.0407 (≈ 0.083 nM) | 4.228 | 4.276
CCOC(=O)C1(C(C)=O)C(c2ccc(N(C)C)cc2)N1c1ccc(/N=N/c2cccc(C)c2)cc1 (stereo not drawn) | 4.371 | 4.442 | 0.0361 (≈ 0.0768 nM) | 4.241 | 4.292
CCOC(=O)C1(C(C)=O)C(c2ccc(N(C)C)cc2)N1c1ccc(/N=N/c2cccc(C(=O)O)c2)cc1 (stereo not drawn) | 4.495 | 4.553 | 0.028 (≈ 0.0559 nM) | 4.337 | 4.398
CCOC(=O)C1(C(C)=O)C(c2ccc(N(C)C)cc2)N1c1ccc(/N=N/c2ccc([N+](=O)[O-])cc2)cc1 (stereo not drawn) | 4.524 | 4.586 | 0.0259 (≈ 0.0517 nM) | 4.378 | 4.445
CCOC(=O)C1(C(C)=O)C(c2ccc(N(C)C)cc2)N1c1ccc(/N=N/c2cccc(Br)c2)cc1 (stereo not drawn) | 4.378 | – | – | – | –
CCOC(=O)C1(C(C)=O)C(c2ccc(N(C)C)cc2)N1c1ccc(/N=N/c2ccccc2OC)cc1 (stereo not drawn) | 4.421 | – | – | – | –
CCOC(=O)C1(C(C)=O)C(c2ccc(N(C)C)cc2)N1c1ccc(/N=N/c2ccccc2)cc1 (stereo not drawn) | 4.128 | 4.154 | 0.0701 (≈ 0.154 nM) | 4.046 | 4.079
CCOC(=O)C1(C(C)=O)C(c2ccc(N(C)C)cc2)N1c1ccc(/N=N/c2cccc(O)c2)cc1 (stereo not drawn) | 4.212 | 4.243 | 0.0571 (≈ 0.121 nM) | 4.118 | 4.155
CCOC(=O)C1(C(C)=O)C(c2ccc(N(C)C)cc2)N1c1ccc(/N=N/c2ccc(C(=O)O)cc2)cc1 (stereo not drawn) | 4.444 | 4.495 | 0.032 (≈ 0.0639 nM) | 4.301 | 4.357
CCOC(=O)C1(C(C)=O)C(c2ccc(N(C)C)cc2)N1c1ccc(/N=N/c2cccc(OC)c2)cc1 (stereo not drawn) | 4.54 | 4.607 | 0.0247 (≈ 0.0508 nM) | 4.364 | 4.431
